Data: ChEMBL document CHEMBL4725436, “Gibberellin JRA-003: A Selective Inhibitor of Nuclear Translocation of IKKα” (ACS Med Chem Lett, 2020)
The source made the active and inactive calls. The calls are words filed in the database; no cut-off is given here.

What was measured:
[1] = target: T1, Inhibitor of nuclear factor kappa-B kinase subunit alpha (Homo sapiens) (UniProt O15111); assay: Binding affinity to IKKalpha in human HeLa cells at 50 uM preincubated with IL-1 beta for 3 hrs followed by incubation with compound for 2 hrs by pull down based western blotting analysis; type: cell-based
T1 sequence (whole entry): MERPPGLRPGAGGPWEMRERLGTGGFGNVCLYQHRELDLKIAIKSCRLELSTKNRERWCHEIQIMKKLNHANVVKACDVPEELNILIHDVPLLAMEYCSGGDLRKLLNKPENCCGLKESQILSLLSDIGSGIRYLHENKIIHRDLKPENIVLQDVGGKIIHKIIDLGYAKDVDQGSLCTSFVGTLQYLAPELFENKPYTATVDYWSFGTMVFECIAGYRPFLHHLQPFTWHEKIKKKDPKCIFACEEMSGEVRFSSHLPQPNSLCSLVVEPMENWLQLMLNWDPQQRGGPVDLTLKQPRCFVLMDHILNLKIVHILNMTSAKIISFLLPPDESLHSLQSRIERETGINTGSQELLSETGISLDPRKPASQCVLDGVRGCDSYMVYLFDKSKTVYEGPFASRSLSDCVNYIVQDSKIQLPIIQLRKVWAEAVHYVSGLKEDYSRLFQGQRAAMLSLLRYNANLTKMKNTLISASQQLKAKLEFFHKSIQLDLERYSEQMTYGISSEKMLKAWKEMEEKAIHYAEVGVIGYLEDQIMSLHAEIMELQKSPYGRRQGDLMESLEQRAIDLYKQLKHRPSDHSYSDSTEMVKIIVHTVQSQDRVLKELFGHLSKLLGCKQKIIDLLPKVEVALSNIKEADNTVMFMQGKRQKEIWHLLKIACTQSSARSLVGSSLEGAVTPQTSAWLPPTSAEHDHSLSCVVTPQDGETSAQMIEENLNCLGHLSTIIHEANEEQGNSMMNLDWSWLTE
How it was run: (§1)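 Alkyne-tagged probe pull-down in IL-1β-stimulated HeLa cells. Protein captured by the probe was analysed by Western blotting.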

SUD4 = assay: Cytotoxicity against human SU-DHL-4 cells assessed as reduction in cell viability measured after 24 hrs by CellTiter-Glo luminescent assay; type: functional, cell-based; details: SU-DHL-4, 24 h
How it was run: (§2)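 High-throughput viability screen of test agents across a panel of 22 cancerous and noncancerous human cell lines. Viability was read by CellTiter-Glo luminescence.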

PSN1 = assay: Cytotoxicity against human PSN1 cells assessed as reduction in cell viability measured after 24 hrs by CellTiter-Glo luminescent assay; type: functional, cell-based; details: PSN1, 24 h; how it was run: as §2
[2] = Inhibition of IKKalpha/IKKbeta in human HEK293T cells transfected with firefly luciferase gene assessed as inhibition of TNF-alpha-stimulated NF-kappaB signalling preincubated for 1 hr followed by TNF alpha stimulation measured after 3 hrs by luciferase reporter gene assay; type: cell-based; details: HEK-293T
How it was run: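 Commercial NF-κB-driven luciferase reporter assay in HEK 293T cells stimulated with TNFα. EC50 was derived from the luminescence readout.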

NCI-H446 = assay: Cytotoxicity against human NCI-H446 cells assessed as reduction in cell viability measured after 24 hrs by CellTiter-Glo luminescent assay; type: functional, cell-based; details: NCI-H446, 24 h; how it was run: as §2
[3] = target: T1, Inhibitor of nuclear factor kappa-B kinase subunit alpha (Homo sapiens); assay: Inhibition of JRA-031 binding to IKKalpha in TNF-alpha-stimulated human HEK293T cells at 1 uM pretreated with compound for 1 hr followed by labeling with JRA-031 for 1 hr followed by stimulation with TNF-alpha for 1 hr by pull down based mass spectrometry; type: cell-based; details: HEK-293T
[4] = Cytotoxicity against human Hs895SK cells assessed as reduction in cell viability measured after 24 hrs by CellTiter-Glo luminescent assay; type: cell-based; details: Hs 895.Sk; how it was run: as §2
RCK8 = assay: Cytotoxicity against human RC-K8 cells assessed as reduction in cell viability measured after 24 hrs by CellTiter-Glo luminescent assay; type: functional, cell-based; details: RCK8, 24 h; how it was run: as §2
[5] = target: T2, Inhibitor of nuclear factor kappa-B kinase subunit beta (Homo sapiens) (UniProt O14920); assay: Inhibition of JRA-031 binding to IKKbeta in TNF-alpha-stimulated human HEK293T cells at 1 uM pretreated with compound for 1 hr followed by labeling with JRA-031 for 1 hr followed by stimulation with TNF-alpha for 1 hr by pull down based mass spectrometry; type: cell-based; details: HEK-293T
T2 sequence (whole entry): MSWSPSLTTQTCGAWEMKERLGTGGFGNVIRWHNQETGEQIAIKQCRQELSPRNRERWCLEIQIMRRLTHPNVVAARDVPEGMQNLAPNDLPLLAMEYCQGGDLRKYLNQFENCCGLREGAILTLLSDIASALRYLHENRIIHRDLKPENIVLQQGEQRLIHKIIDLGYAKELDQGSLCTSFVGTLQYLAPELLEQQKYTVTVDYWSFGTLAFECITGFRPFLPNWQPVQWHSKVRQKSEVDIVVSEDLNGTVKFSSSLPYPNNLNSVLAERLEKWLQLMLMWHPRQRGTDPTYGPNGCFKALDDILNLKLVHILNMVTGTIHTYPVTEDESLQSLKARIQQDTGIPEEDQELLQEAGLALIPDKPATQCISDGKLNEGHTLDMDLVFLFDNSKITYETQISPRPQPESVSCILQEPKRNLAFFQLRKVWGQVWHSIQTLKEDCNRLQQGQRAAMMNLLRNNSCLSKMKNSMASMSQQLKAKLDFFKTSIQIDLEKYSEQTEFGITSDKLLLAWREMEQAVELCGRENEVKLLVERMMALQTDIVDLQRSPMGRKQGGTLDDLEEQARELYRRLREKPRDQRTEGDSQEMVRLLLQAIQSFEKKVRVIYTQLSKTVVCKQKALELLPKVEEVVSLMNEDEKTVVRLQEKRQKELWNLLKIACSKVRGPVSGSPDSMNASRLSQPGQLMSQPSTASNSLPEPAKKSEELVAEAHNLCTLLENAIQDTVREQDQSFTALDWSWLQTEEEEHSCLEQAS

[6] = Cytotoxicity against human Hs578Bst cells assessed as reduction in cell viability measured after 24 hrs by CellTiter-Glo luminescent assay; type: cell-based; how it was run: as §2
HCC1599 = assay: Cytotoxicity against human HCC1599 cells assessed as reduction in cell viability measured after 24 hrs by CellTiter-Glo luminescent assay; type: functional, cell-based; details: HCC1599, 24 h; how it was run: as §2
[7] = Cytotoxicity against human Hs895T cells assessed as reduction in cell viability measured after 24 hrs by CellTiter-Glo luminescent assay; type: functional, cell-based; how it was run: as §2
HEK-293T = assay: Cytotoxicity against human HEK293T cells assessed as reduction in cell viability measured after 24 hrs by CellTiter-Glo luminescent assay; type: cell-based; how it was run: as §2
CA46 = assay: Cytotoxicity against human CA46 cells assessed as reduction in cell viability measured after 24 hrs by CellTiter-Glo luminescent assay; type: functional, cell-based; details: CA46, 24 h; how it was run: as §2
Hs-578T = assay: Cytotoxicity against human Hs-578T cells assessed as reduction in cell viability measured after 24 hrs by CellTiter-Glo luminescent assay; type: functional, cell-based; how it was run: as §2
[8] = Cytotoxicity against human Hs888Lu cells assessed as reduction in cell viability measured after 24 hrs by CellTiter-Glo luminescent assay; type: cell-based; how it was run: as §2
[9] = target: T1, Inhibitor of nuclear factor kappa-B kinase subunit alpha (Homo sapiens); assay: Binding affinity to IKKalpha in human HeLa cells at 10 uM preincubated with IL-1 beta for 3 hrs followed by incubation with compound for 2 hrs by pull down based western blotting analysis; type: cell-based; how it was run: as §1
[10] = target: T1, Inhibitor of nuclear factor kappa-B kinase subunit alpha (Homo sapiens); assay: Irreversible covalent binding affinity to IKKalpha in human HeLa cells at 10 uM preincubated with IL-1 beta for 3 hrs followed by incubation with compound for 2 hrs measured following rigorous washing by pull down based western blotting analysis; type: cell-based; how it was run: as §1
[11] = target: T3, Nuclear factor NF-kappa-B p105 subunit (Homo sapiens, UniProt P19838); assay: Binding affinity to NF-kappaB p50 (unknown origin) by SPR analysis
T3 sequence (P19838 whole entry): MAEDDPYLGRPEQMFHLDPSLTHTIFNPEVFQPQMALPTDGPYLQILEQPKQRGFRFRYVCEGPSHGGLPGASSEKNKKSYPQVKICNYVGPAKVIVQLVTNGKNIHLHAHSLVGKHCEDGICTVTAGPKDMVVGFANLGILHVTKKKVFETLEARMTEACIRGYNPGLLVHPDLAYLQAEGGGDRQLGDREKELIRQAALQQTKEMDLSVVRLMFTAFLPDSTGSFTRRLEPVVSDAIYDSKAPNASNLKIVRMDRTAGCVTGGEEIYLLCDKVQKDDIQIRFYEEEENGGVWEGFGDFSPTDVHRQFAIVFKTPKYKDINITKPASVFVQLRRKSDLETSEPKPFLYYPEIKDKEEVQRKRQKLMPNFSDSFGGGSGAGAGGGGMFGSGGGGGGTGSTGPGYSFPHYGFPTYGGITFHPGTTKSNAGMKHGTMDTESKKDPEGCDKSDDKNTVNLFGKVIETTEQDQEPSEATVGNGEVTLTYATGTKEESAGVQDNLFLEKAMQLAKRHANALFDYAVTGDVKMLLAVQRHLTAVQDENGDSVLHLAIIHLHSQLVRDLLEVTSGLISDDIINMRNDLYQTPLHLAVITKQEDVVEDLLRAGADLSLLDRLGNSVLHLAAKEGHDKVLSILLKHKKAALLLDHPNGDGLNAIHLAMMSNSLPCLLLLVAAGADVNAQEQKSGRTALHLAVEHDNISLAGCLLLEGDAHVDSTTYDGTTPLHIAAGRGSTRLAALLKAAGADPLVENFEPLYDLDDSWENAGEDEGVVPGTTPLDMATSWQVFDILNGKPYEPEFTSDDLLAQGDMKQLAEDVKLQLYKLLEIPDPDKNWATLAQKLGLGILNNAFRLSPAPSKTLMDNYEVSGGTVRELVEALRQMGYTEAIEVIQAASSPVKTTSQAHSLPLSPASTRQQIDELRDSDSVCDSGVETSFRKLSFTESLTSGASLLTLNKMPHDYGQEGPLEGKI

Transcription factor p65 = Transcription factor p65 (Homo sapiens, UniProt Q04206); assay: Binding affinity to NF-kappaB RelA (unknown origin) by SPR analysis
Chain of Transcription factor p65 (Q04206 whole entry): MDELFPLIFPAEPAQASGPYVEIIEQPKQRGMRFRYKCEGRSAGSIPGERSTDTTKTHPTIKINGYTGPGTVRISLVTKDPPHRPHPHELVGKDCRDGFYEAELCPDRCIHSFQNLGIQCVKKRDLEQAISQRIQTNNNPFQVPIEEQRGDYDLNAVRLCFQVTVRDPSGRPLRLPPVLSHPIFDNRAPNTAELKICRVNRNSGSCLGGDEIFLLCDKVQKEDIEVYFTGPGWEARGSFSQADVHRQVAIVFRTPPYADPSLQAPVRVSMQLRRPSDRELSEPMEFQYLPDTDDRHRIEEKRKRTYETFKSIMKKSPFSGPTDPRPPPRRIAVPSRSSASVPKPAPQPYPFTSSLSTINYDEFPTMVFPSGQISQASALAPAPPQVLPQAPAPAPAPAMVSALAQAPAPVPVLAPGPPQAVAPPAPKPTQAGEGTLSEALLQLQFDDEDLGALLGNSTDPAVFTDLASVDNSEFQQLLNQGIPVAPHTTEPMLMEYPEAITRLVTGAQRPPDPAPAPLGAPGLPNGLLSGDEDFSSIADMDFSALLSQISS

inhibition [1] | EC50 [2] [µM] | inhibition [3] | inhibition [5] | inhibition [9] | inhibition [10] | Kd [11] [µM] | Kd (Transcription factor p65) [µM] | SMILES | IC50 (SUD4) [µM] | IC50 (PSN1) [µM] | IC50 (NCI-H446) [µM] | IC50 [4] [µM] | IC50 (RCK8) [µM] | IC50 [6] [µM] | IC50 (HCC1599) [µM] | IC50 [7] [µM] | IC50 (HEK-293T) [µM] | IC50 (CA46) [µM] | IC50 (Hs-578T) [µM] | IC50 [8] [µM]
inactive |  |  |  |  |  |  |  | C#CCCNC(=O)[C@H]1[C@H]2[C@@]3(C=C[C@H](O)[C@@]2(C)C(=O)O3)[C@@H]2CC[C@]3(O)C[C@@]21CC3=C |  |  |  |  |  |  |  |  |  |  |  | 
 | > 100 | inactive | inactive |  |  |  |  | C=C1C[C@]23C[C@@]1(O)CC[C@H]2[C@@]12C=C[C@H](O)[C@@](C)(C(=O)O1)[C@H]2[C@@H]3C(=O)OC | > 10 | > 10 | > 10 | > 10 | > 10 | > 10 | > 10 | > 10 | > 10 | > 10 | > 10 | > 10
 |  |  |  | Active | Active |  |  | C#CCCNC(=O)[C@H]1[C@@H]2[C@@]3(C)C(=O)C=C[C@@]2(OC3=O)[C@@H]2CC[C@]3(O)C[C@@]21CC3=C |  |  |  |  |  |  |  |  |  |  |  | 
 | > 100 |  |  |  |  | 0.076 | 6.34 | C=C1C[C@]23C[C@@]1(O)CC[C@@H]2c1cccc(C)c1[C@@H]3C(=O)O | > 10 | > 10 | > 10 | > 10 | > 10 | > 10 | > 10 | > 10 | > 10 | > 10 | > 10 | > 10
